Positions of bridges follow the written chain, without caps; N, C: chain ends. Non-standard residues stand in square brackets, D forms with d. Residues, ends and D or L forms follow the SMILES beside them. *: point of attachment. 6FAM = O=C1OC2(c3ccc(O)cc3Oc3cc(O)ccc32)c2cc(C(=O)*)ccc21; PEG3 = NCCOCCOCCOCCC(=O)O
Experiment: Lysate degradation assay
Assay type: in vitro ADME, mouse
Conditions: for time for 90% degradation of the peptide: Baf/BCR-ABL cell lysate, 3 mg mL^-1 protein, 2 μM peptide, 37 °C, CE-LIF; for half-life at 2 μM: mouse, Baf/BCR-ABL cell lysate (cytosolic), pH 7.4
Summary of the method: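 Mouse B-cell lymphoma Baf/BCR-ABL cells washed and resuspended in cold ECB (pH 7.4), then lysed by three cycles of liquid nitrogen (1 min) and 37 °C thaw; supernatant kept after 14,000 × g, 4 °C, 5 min. Peptide at 2 μM in lysate (3 mg mL−1 protein), 37 °C, triplicate. Timed aliquots quenched with HCl (100 mM final) and 95 °C for 4 min. Intact fraction = intact-peak area / total peak area.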

time for 90% degradation of the peptide [min]	increase in half-life over the control peptide (Baf/BCR-ABL cytosolic lysate) [fold]	half-life at 2 μM [min]	SMILES
≤ 10	~10	4.8 ± 0.4	CC[C@H](C)[C@H](NC(=O)[C@H](C)NC(=O)[C@H](CCC(=O)O)NC(=O)[C@H](CCCCNC(=O)c1ccc2c(c1)C1(OC2=O)c2ccc(O)cc2Oc2cc(O)ccc21)NC(=O)CCOCCOCCOCCNC(=O)CCOCCOCCOCCNC(=O)[C@H](CCCNC(=N)N)NC(=O)CNC(=O)[C@H]1CCCN1C(=O)[C@@H](N)Cc1c[nH]c2ccccc12)C(=O)N[C@@H](Cc1ccc(O)cc1)C(=O)N[C@@H](C)C(=O)N[C@@H](C)C(=O)N1CCC[C@H]1C(=O)N[C@@H](Cc1ccccc1)C(=O)N[C@@H](C)C(=O)N[C@@H](CCCCN)C(=O)N[C@@H](CCCCN)C(=O)N[C@@H](CCCCN)C(N)=O [Peptide 2] (H-W[dP]GR[PEG3][PEG3]K(6FAM)EAIYAAPFAKKK-NH2; N-terminus assumed)
25		9.2 ± 1.2	CC[C@H](C)[C@H](NC(=O)[C@H](C)NC(=O)[C@H](CCC(=O)O)NC(=O)[C@H](CCCCNC(=O)c1ccc2c(c1)C1(OC2=O)c2ccc(O)cc2Oc2cc(O)ccc21)NC(=O)CCOCCOCCOCCNC(=O)CCOCCOCCOCCNC(=O)[C@@H]1CSCC(=O)N[C@@H](Cc2c[nH]c3ccccc23)C(=O)N2CCC[C@@H]2C(=O)NCC(=O)N[C@@H](CCCNC(=N)N)C(=O)N1)C(=O)N[C@@H](Cc1ccc(O)cc1)C(=O)N[C@@H](C)C(=O)N[C@@H](C)C(=O)N1CCC[C@H]1C(=O)N[C@@H](Cc1ccccc1)C(=O)N[C@@H](C)C(=O)N[C@@H](CCCCN)C(=O)N[C@@H](CCCCN)C(=O)N[C@@H](CCCCN)C(N)=O [Peptide 4] ({CH2CO}-W[dP]GRC[PEG3][PEG3]K(6FAM)EAIYAAPFAKKK-NH2; thioether N-5)

— article PMC3752283 (The Analyst, 2013)
